Results as given in ChEMBL document CHEMBL1153392, “Identification of a metabolically stable triazolopyrimidine-based dihydroorotate dehydrogenase inhibitor with antimalarial activity in mice” (J Med Chem, 2009).
Calls of active or inactive are those of the source. The rule behind the calls is not given here.

Columns and labels:
Liver microsomes [1] = conditions: human, 1 µM
Plasmodium berghei [2] = experiment: Inhibition of Plasmodium berghei ANKA DHODH
How it was run: (§1)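 Truncated soluble enzyme expressed in E. coli and purified. DCIP (0.12 mM) reduction followed at 600 nm with 5-10 nM enzyme, 0.2 mM L-dihydroorotate and 0.02 mM CoQD in 100 mM HEPES pH 8.0, 150 mM NaCl, 10% glycerol, 0.1% Triton, 20 °C. Triplicate points per concentration; IC50 fitted.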

Liver microsomes [3] = conditions: human, 1 µM; remark: listed apart in the source
[4] = target: T1, Dihydroorotate dehydrogenase (Plasmodium falciparum, UniProt Q54A96); experiment: Inhibition of Plasmodium falciparum DHODH
T1 sequence (Q54A96 whole entry): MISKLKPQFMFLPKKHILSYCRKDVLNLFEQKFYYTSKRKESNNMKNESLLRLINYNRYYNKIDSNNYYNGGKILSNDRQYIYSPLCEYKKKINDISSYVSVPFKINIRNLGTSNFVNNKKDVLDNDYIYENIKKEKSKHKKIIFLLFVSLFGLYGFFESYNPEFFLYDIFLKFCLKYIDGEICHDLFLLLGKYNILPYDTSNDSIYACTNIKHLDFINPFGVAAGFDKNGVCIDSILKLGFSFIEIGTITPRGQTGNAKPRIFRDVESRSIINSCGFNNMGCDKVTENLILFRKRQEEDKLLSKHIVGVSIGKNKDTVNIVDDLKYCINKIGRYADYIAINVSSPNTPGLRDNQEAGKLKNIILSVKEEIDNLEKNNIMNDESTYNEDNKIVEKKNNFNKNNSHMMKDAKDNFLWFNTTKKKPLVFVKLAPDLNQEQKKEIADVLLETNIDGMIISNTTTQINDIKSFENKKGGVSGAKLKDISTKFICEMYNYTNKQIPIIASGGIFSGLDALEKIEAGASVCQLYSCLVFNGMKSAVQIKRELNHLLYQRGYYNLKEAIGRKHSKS
How it was run: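 Truncated soluble recombinant enzyme expressed in E. coli. Triplicate points per inhibitor concentration; IC50 from fit to Vi = Vo/(1+[I]/IC50).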

[5] = target: Dihydroorotate dehydrogenase (quinone), mitochondrial (Homo sapiens, UniProt Q02127); experiment: Inhibition of human DHODH
How it was run: as §1

Plasmodium falciparum = experiment: Antiplasmodial activity against Plasmodium falciparum 3D7 by [3H]hypoxanthine uptake; type: functional, organism-based
How it was run: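 Proliferation of drug-treated infected erythrocytes measured by [3H]hypoxanthine uptake over a range of inhibitor concentrations, triplicate points per concentration. EC50 derived from a Hill-slope logistic fit.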

[6] = Plasma concentration in Swiss mouse at 50 mg/kg, po administered as single dose for 240 mins; type: ADME, organism-based; set-up: dose 50 mg/kg, route oral; conditions: read-out: C0
How it was run: (§2)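 Nonfasted male Swiss outbred mice, 23-33 g, fed ad libitum. Single oral gavage as a suspension in 0.5% CMC, 0.5% benzyl alcohol, 0.4% Tween-80. One cardiac-puncture blood sample per mouse per time point. Plasma analysed by LC-MS/MS after acetonitrile precipitation, with diazepam as internal standard and a plasma calibration curve. PK parameters taken from mean concentration-time profiles.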

Mus musculus [7] = experiment: Toxicity in Plasmodium berghei NK65 infected BALB/c mice (Mus musculus) at 100 mg/kg, perorally administered every 4 hrs x 10 doses followed by every 6 hrs x 6 doses schedule; type: organism-based; set-up: dose 100 mg/kg, route oral; conditions: in vivo, po
How it was run: (§3)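 P. berghei-infected female BALB/c mice dosed by oral gavage in 0.5% CMC/0.4% Tween-80/0.5% benzyl alcohol. Tail bleeds and body weighing done daily. Animals monitored for ill effects and euthanized when the no-drug controls lost 20% of their pre-infection body weight.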

Mus musculus [8] = experiment: Plasma concentration in Swiss mouse at 50 mg/kg, po administered as single dose; type: ADME, organism-based; set-up: dose 50 mg/kg, route oral; conditions: in vivo
How it was run: as §2

Plasmodium berghei [9] = experiment: Antimalarial activity as reduced parasitaemia against Plasmodium berghei NK65 infected BALB/c mice (Mus musculus) at 100 mg/kg peroral dose at 10x4hrs then 6x6hrs; type: functional, organism-based; set-up: dose 100 mg/kg
How it was run: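 Female BALB/c mice, 8-10 weeks old, infected ip with 2 × 10^7 infected erythrocytes 24 h before dosing; ≥0.1% parasitemia verified. Oral gavage in 0.5% CMC/0.4% Tween-80/0.5% benzyl alcohol every 4 h × 10 doses, then every 6 h × 6 doses (n = 6 per group), against vehicle controls. Parasitemia counted daily by light microscopy of Wright-Giemsa stained thin tail-blood smears.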

Plasmodium berghei [10] = experiment: (§4) Antimalarial activity as reduced growth at day 5 in Plasmodium berghei NK65 infected BALB/c mice (Mus musculus) at 50 mg/kg peroral dose over 4 days; type: functional; set-up: scale not given: the % may be the effect or the level left; conditions: route oral
How it was run: (§5)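 Female BALB/c mice, 8-10 weeks old, infected ip with 2 × 10^7 infected erythrocytes 24 h before the first dose; ≥0.1% parasitemia confirmed first. Dosing by oral gavage in 0.5% CMC/0.4% Tween-80/0.5% benzyl alcohol, once daily (n = 3) or twice daily (n = 5) on days 1-4, with vehicle controls. Parasitemia counted daily from Wright-Giemsa thin tail-blood smears; suppression reported on day 5.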

Mus musculus [11] = experiment: Plasma concentration in Swiss mouse at 20 mg/kg, po administered as single dose; type: ADME, organism-based; set-up: dose 20 mg/kg, route oral; conditions: in vivo
How it was run: as §2

Mus musculus [12] = experiment: Toxicity in Plasmodium berghei NK65 infected BALB/c mice (Mus musculus) at 50 mg/kg, perorally bid for 4 days measured on day 5 postinfection; type: organism-based; set-up: dose 50 mg/kg, route oral; conditions: in vivo, po, 96 h
How it was run: as §3

[13] = Half life in Swiss mouse at 50 mg/kg, po administered as single dose; type: ADME, organism-based; set-up: dose 50 mg/kg, route oral; conditions: in vivo
How it was run: as §2

Mus musculus [14] = experiment: Toxicity in Swiss mouse at 50 mg/kg, po administered as single dose; type: organism-based; set-up: dose 50 mg/kg, route oral; conditions: in vivo
How it was run: (§6)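 Nonfasted male Swiss outbred mice, 23-33 g, given a single oral gavage dose suspended in 0.5% CMC/0.5% benzyl alcohol/0.4% Tween-80, then watched for adverse reactions over the plasma sampling period.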

Mus musculus [15] = experiment: Toxicity in Plasmodium berghei NK65 infected BALB/c mice (Mus musculus) at 50 mg/kg, perorally qd for 4 days measured on day 5 postinfection; type: organism-based; set-up: dose 50 mg/kg, route oral; conditions: in vivo, po, 96 h
How it was run: as §3

Plasmodium berghei [16] = experiment: as §4; type: functional; set-up: scale not given: the % may be the effect or the level left; conditions: route oral; remark: listed apart in the source
How it was run: as §5

Mus musculus [17] = experiment: Toxicity in Swiss mouse at 20 mg/kg, po administered as single dose; type: organism-based; set-up: dose 20 mg/kg, route oral; conditions: in vivo
How it was run: as §6

[18] = Plasma concentration in Swiss mouse at 50 mg/kg, po administered as single dose for 16 hrs; type: ADME, organism-based; set-up: dose 50 mg/kg, route oral
How it was run: as §2

Chain of Dihydroorotate dehydrogenase (quinone), mitochondrial (Q02127 whole entry): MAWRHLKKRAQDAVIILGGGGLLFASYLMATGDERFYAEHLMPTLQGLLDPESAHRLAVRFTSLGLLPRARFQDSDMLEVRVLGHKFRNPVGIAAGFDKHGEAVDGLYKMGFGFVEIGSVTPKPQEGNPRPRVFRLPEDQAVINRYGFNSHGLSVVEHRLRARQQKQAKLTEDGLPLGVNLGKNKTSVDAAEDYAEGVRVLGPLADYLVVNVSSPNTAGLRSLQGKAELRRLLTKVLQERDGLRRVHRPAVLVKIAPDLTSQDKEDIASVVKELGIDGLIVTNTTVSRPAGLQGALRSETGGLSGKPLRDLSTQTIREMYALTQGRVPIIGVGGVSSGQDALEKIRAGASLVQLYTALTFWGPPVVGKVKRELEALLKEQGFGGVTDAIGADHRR

SMILES	IC50 (Plasmodium berghei [2])	IC50 [4]	EC50 (Plasmodium falciparum)	other results
Cc1cc(Nc2ccc(Cl)c(C(F)(F)F)c2)n2ncnc2n1	2.4 µM	0.8 µM	> 5 µM	t1/2 (Liver microsomes [1]): 2.17 h; CL (Liver microsomes [3]): 13 µL/min/mg; IC50 [5]: > 100 µM
Cc1cc(Nc2ccc(Cl)cc2)n2ncnc2n1	5.7 µM	1.6 µM	12 µM	IC50 [5]: > 100 µM
Cc1cc(Nc2ccc(F)cc2)n2ncnc2n1	> 100 µM	19 µM	50 µM	–
Cc1cc(Nc2ccc(C(F)(F)F)c(F)c2)n2ncnc2n1	0.26 µM	0.077 µM	1.3 µM	t1/2 (Liver microsomes [1]): 6 h; CL (Liver microsomes [3]): 4.8 µL/min/mg; IC50 [5]: > 100 µM
Cc1cccc(Nc2cc(C)nc3ncnn23)c1	> 100 µM	4.9 µM	37 µM	–
Cc1cc(Nc2ccc(F)c(F)c2)n2ncnc2n1	10 µM	8 µM	> 50 µM	–
Cc1cc(Nc2cccc(F)c2F)n2ncnc2n1	> 100 µM	39 µM	–	–
Cc1cc(Nc2ccc(OC(F)F)cc2)n2ncnc2n1	25 µM	2.8 µM	8.2 µM	–
Cc1cc(Nc2ccc(C#N)c(C(F)(F)F)c2)n2ncnc2n1	11 µM	4.9 µM	8.8 µM	t1/2 (Liver microsomes [1]): 4.67 h; CL (Liver microsomes [3]): 6.2 µL/min/mg
Cc1cc(Nc2ccc(F)c(C)c2)n2ncnc2n1	21 µM	4.6 µM	8.7 µM	–
Cc1ccc(Nc2cc(C)nc3ncnn23)c(F)c1	> 100 µM	27 µM	35 µM	–
Cc1cc(Nc2c(F)c(F)c(F)c(F)c2F)n2ncnc2n1	> 100 µM	> 100 µM	> 50 µM	–
Cc1cc(Nc2ccccc2F)n2ncnc2n1	> 100 µM	> 100 µM	> 50 µM	–
Cc1cc(Nc2ccc(C)c(F)c2)n2ncnc2n1	3.2 µM	0.86 µM	3.6 µM	t1/2 (Liver microsomes [1]): 0.6 h; CL (Liver microsomes [3]): 49 µL/min/mg; IC50 [5]: > 100 µM
Cc1cc(Nc2cccc(Cl)c2)n2ncnc2n1	–	1.4 µM	–	t1/2 (Liver microsomes [1]): 0.75 h; CL (Liver microsomes [3]): 38 µL/min/mg
Cc1cc(Nc2cccc(F)c2)n2ncnc2n1	> 100 µM	9.2 µM	34 µM	t1/2 (Liver microsomes [1]): 1.62 h; CL (Liver microsomes [3]): 18 µL/min/mg
Cc1cc(Nc2c(F)c(F)cc(F)c2F)n2ncnc2n1	> 100 µM	> 100 µM	> 50 µM	–
Cc1cc(Nc2ccc(Br)cc2)n2ncnc2n1	1.3 µM	0.78 µM	4.2 µM	IC50 [5]: > 100 µM
Cc1cc(Nc2cc(C(F)(F)F)cc(C(F)(F)F)c2)n2ncnc2n1	> 100 µM	> 100 µM	> 5 µM	–
Cc1cc(Nc2cccc(C(F)(F)F)c2)n2ncnc2n1	55 µM	14 µM	19 µM	t1/2 (Liver microsomes [1]): 1 h; CL (Liver microsomes [3]): 29 µL/min/mg
Cc1cc(Nc2ccccc2C(F)(F)F)n2ncnc2n1	> 100 µM	> 100 µM	–	–

SMILES	IC50 (Plasmodium berghei [2])	IC50 [4]	EC50 (Plasmodium falciparum)	other results
Cc1cc(Nc2ccc(Cc3ccccc3)cc2)n2ncnc2n1	> 100 µM	2.2 µM	5 µM	–
COc1ccc(Nc2cc(C)nc3ncnn23)cc1	> 50 µM	4.6 µM	14 µM	–
Cc1cc(Nc2ccc(F)c(F)c2F)n2ncnc2n1	> 100 µM	29 µM	> 50 µM	–
Cc1cc(Nc2ccc(C)c(C(F)(F)F)c2)n2ncnc2n1	7.3 µM	1.55 µM	–	IC50 [5]: > 100 µM
Cc1cc(Nc2ccccc2C#N)n2ncnc2n1	> 100 µM	> 100 µM	25 µM	–
Cc1cc(Nc2ccc3cc4ccccc4cc3c2)n2ncnc2n1	–	–	–	t1/2 (Liver microsomes [1]): 0.717 h; concentration at 4 h [6]: 1000 nM; Activity (Mus musculus [7]): Non-toxic; concentration (Mus musculus [8]): 2000 nM; Activity (Plasmodium berghei [9]): inactive; CL (Liver microsomes [3]): 37 µL/min/mg
Cc1cc(Nc2c(F)cccc2F)n2ncnc2n1	> 100 µM	> 100 µM	> 50 µM	–
Cc1cc(Nc2ccc(-c3ccccc3)cc2)n2ncnc2n1	–	5.3 µM	> 50 µM	–
Cc1ccc(Nc2cc(C)nc3ncnn23)cc1	16 µM	4.2 µM	6.4 µM	–
Cc1cc(Nc2ccccc2C)n2ncnc2n1	> 100 µM	> 100 µM	> 50 µM	–
Cc1cc(Nc2ccc3ccccc3c2)n2ncnc2n1	–	–	–	t1/2 (Liver microsomes [1]): 0.3 h; Activity (Mus musculus [7]): Non-toxic; concentration (Mus musculus [8]): 2000 nM; Activity (Plasmodium berghei [9]): inactive; CL (Liver microsomes [3]): 96 µL/min/mg
Cc1cc(Nc2ccc([N+](=O)[O-])cc2)n2ncnc2n1	3.7 µM	4.3 µM	–	–
Cc1cc(Nc2ccc(Br)c(C(F)(F)F)c2)n2ncnc2n1	1.5 µM	0.45 µM	2.6 µM	t1/2 (Liver microsomes [1]): 2.17 h; CL (Liver microsomes [3]): 14 µL/min/mg; IC50 [5]: > 100 µM
Cc1cc(Nc2cc(F)c(F)cc2F)n2ncnc2n1	> 100 µM	17 µM	> 50 µM	–
Cc1cc(Nc2ccccc2Cl)n2ncnc2n1	> 100 µM	> 100 µM	30 µM	–
Cc1cc(Nc2ccc(OC(F)(F)F)cc2)n2ncnc2n1	4 µM	1.2 µM	–	IC50 [5]: > 100 µM
Cc1cc(Nc2c(F)cc(F)cc2F)n2ncnc2n1	> 100 µM	> 100 µM	–	–
Cc1cc(Nc2ccc(C(F)(F)F)cc2)n2ncnc2n1	–	–	–	Activity (Plasmodium berghei [10]): 71%; t1/2 (Liver microsomes [1]): 3.83 h; concentration (Mus musculus [11]): 7900 nM; Activity (Mus musculus [12]): Non-toxic; half-life [13]: 3 h; Activity (Mus musculus [14]): Non-toxic; Activity (Mus musculus [15]): Non-toxic; concentration (Mus musculus [8]): 27600 nM; Activity (Plasmodium berghei [16]): 95%; Activity (Mus musculus [17]): Non-toxic; CL (Liver microsomes [3]): 7.5 µL/min/mg; concentration at 16 h [18]: 1000 nM
Cc1cc(Nc2ccc(C)c(C)c2)n2ncnc2n1	4 µM	0.35 µM	–	t1/2 (Liver microsomes [1]): 0.383 h; CL (Liver microsomes [3]): 77 µL/min/mg; IC50 [5]: > 100 µM
Cc1cc(Nc2cc(F)cc(F)c2)n2ncnc2n1	21 µM	9.4 µM	–	–
Cc1cc(Nc2cc(F)ccc2F)n2ncnc2n1	> 100 µM	> 50 µM	> 50 µM	–
